From ChEMBL document CHEMBL3853316 (J Med Chem, 2016) come the findings set out here.

A short description of data set [1]: Half life in rat liver microsomes. It is filed as ADME. In general terms: Liver microsomes are vesicles of endoplasmic reticulum, rich in cytochrome P450 enzymes.
A short description of data set [2]: Oral bioavailability in dog at 1 mg/kg. It is filed as ADME, organism-based, Canis lupus familiaris. The settings on record: in vivo. An outline of the steps: (§1)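 Dogs (n = 3) were dosed at 0.2 mg/kg iv and 1.0 mg/kg po for pharmacokinetic parameters.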
Data set [3] can be described thus: Half life in human liver microsomes. It is filed as ADME.
Data set [4] in a line: Half life in dog liver microsomes. It is filed as ADME, Canis lupus familiaris.
Data set [5] in a line: Dissociation constant, pKa of the compound in methanol/water by spectrophotometric titration method. It is filed as physicochemical.
Data set [6] is described as follows: Half life in dog at 0.2 mg/kg, iv and 1 mg/kg, po. It is filed as ADME, organism-based, Canis lupus familiaris. The settings on record: in vivo. In short, it runs like this: as §1
The nature of data set [7]: Volume of distribution at steady state in dog at 0.2 mg/kg, iv and 1 mg/kg, po. It is filed as ADME, organism-based, Canis lupus familiaris. The settings on record: in vivo, read-out: Vdss. In short, it runs like this:
as §1

The nature of data set [8]: Clearance in dog at 0.2 mg/kg, iv and 1 mg/kg, po. It is filed as ADME, organism-based, Canis lupus familiaris. The settings on record: in vivo. In short, it runs like this:
as §1

As usually defined, the half-life is the time needed for the level to fall by half in the phase considered. One may read the bioavailability as dose-corrected exposure relative to a reference, in per cent. What is called pKa is the negative logarithm of the acid dissociation constant. A high value points to a group that holds its proton tightly. On to `Cc1cc2ccc1[C@@H](C)COC(=O)Nc1ccc(S(=O)(=O)C3CC3)c(c1)CN(C)C(=O)[C@@H]2Nc1ccc2c(N)nccc2c1`, for which the half-life in data set [1] was 12 min; in data set [3], more than 120 min; in data set [4] it was 110 min. Moreover, in data set [2], the bioavailability worked out at 1%. This compound also registered a pKa in data set [5] of 8.7.
Take `Cc1cc2ccc1[C@@H](C)COC(=O)Nc1ccc(S(=O)(=O)C3CC3)c(c1)CN(C)C(=O)[C@@H]2Nc1cc2ccnc(N)c2cc1F`: the half-life in data set [1] was 10 min; in data set [6], 360 min; in data set [3], 95 min; in data set [4], 7 min. The compound further gave a bioavailability in data set [2] of less than 1%. The Vd in data set [7] is 4 L/kg. Also, the clearance in data set [8] was 11 mL/min/kg.
Regarding `Cc1cc2ccc1[C@@H](C)COC(=O)Nc1ccc(S(=O)(=O)C3CC3)c(c1)CN(C)C(=O)[C@@H]2Nc1ccc2c(N)ncc(F)c2c1`, the half-life is 1.9 min in data set [1], 480 min in data set [6], 45 min in data set [3] and 26 min in data set [4]. The compound also showed a bioavailability in data set [2] of 40%. For the same compound, the Vd in data set [7] came out at 5 L/kg. This compound also yielded a clearance in data set [8] of 8 mL/min/kg. This compound also returned a pKa in data set [5] of 7.1.
Regarding `Cc1cc2ccc1[C@@H](C)COC(=O)Nc1ccc(S(=O)(=O)C3CC3)c(c1)CN(C)C(=O)[C@@H]2Nc1cc(F)c2c(N)nccc2c1`, the half-life is 3.3 min in data set [1], 480 min in data set [6], 120 min in data set [3] and 39 min in data set [4]. Also, the bioavailability in data set [2] came to 24%. Besides, the Vd in data set [7] was found to be 8 L/kg. In data set [8], this compound displayed a clearance of 13 mL/min/kg. In addition, in data set [5], the pKa is 8.
With `Cc1cc2ccc1[C@@H](C)COC(=O)Nc1ccc(OC(F)(F)F)c(c1)CN(C)C(=O)[C@@H]2Nc1ccc2c(N)nccc2c1`, the half-life turned out to be 37 min in data set [1], 130 min in data set [3] and 140 min in data set [4]. The bioavailability in data set [2] is 22%.
